Data: ChEMBL document CHEMBL1949660 (Bioorg Med Chem Lett, 2012)
pEC50, pIC50, pKi: −log10 of the molar value.

Columns and labels:
Histamine H3 receptor [1] = target: T1, Histamine H3 receptor (Homo sapiens, UniProt Q9Y5N1); assay: Displacement of [3H]NAMH from human histamine H3 receptor expressed in CHO cells; format: cell-based
Outline: (§1)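 Radioligand displacement of [³H]NAMH from membranes isolated from CHO cells transfected with cloned human H₃ or rat H₃ receptors.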

Histamine H3 receptor [2] = target: Histamine H3 receptor (Rattus norvegicus, UniProt Q9QYN8); assay: Displacement of [3H]NAMH from rat histamine H3 receptor expressed in CHO cells; format: cell-based; outline: as §1
Histamine H3 receptor [3] = target: T1, Histamine H3 receptor; assay: Inverse agonist activity at human histamine H3 receptor assessed as inhibition of R-alpha-methylhistamine-induced [35S]GTPgammaS binding; format: functional
[4] = Apparent permeability across human Caco2 cells; format: ADME, cell-based; conditions: Caco-2
[5] = Aqueous solubility of the compound at pH 2; format: physicochemical; conditions: aqueous medium
[6] = Aqueous solubility of the compound at pH 7.4; format: physicochemical; conditions: aqueous medium
[7] = Half life in human liver microsomes; format: ADME, Microsome
[8] = Half life in rat liver microsomes; format: ADME, Microsome
[9] = Half life in dog liver microsomes; format: ADME, Canis lupus familiaris, Microsome
[10] = Half life in monkey liver microsomes; format: ADME, Macaca mulatta, Microsome; conditions: rhesus monkey
Cytochrome P450 1A2 = target: T2, Cytochrome P450 1A2 (Homo sapiens, UniProt P05177); assay: Inhibition of CYP1A2; format: ADME
T2 sequence (P05177 whole entry): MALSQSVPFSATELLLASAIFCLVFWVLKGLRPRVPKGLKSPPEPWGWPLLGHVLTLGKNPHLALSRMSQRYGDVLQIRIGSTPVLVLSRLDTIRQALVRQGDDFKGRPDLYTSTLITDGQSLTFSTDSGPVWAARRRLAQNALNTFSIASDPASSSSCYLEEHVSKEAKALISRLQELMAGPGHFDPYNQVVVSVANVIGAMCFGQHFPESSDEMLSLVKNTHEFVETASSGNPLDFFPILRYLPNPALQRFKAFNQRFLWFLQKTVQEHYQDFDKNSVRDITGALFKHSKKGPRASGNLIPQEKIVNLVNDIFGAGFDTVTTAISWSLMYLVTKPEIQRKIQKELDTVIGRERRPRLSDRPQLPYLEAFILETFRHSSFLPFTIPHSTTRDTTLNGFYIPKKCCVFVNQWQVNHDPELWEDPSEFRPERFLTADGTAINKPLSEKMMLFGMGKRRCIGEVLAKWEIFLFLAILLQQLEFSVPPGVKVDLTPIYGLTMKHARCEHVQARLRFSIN

Cytochrome P450 2C9 = Cytochrome P450 2C9 (Homo sapiens, UniProt P11712); assay: Inhibition of CYP2C9; format: ADME
Cytochrome P450 2C19 = Cytochrome P450 2C19 (Homo sapiens, UniProt P33261); assay: Inhibition of CYP2C19; format: ADME
Cytochrome P450 2D6 = Cytochrome P450 2D6 (Homo sapiens, UniProt P10635); assay: Inhibition of CYP2D6; format: ADME
Cytochrome P450 3A4 = Cytochrome P450 3A4 (Homo sapiens, UniProt P08684); assay: Inhibition of CYP3A4; format: ADME
[11] = target: Histamine H1 receptor (Homo sapiens) (UniProt P35367); assay: Inhibition of human histamine H1 receptor at 10 uM
[12] = target: Histamine H2 receptor (Homo sapiens) (UniProt P25021); assay: Inhibition of human histamine H2 receptor at 10 uM
[13] = target: Histamine H4 receptor (Homo sapiens) (UniProt Q9H3N8); assay: Inhibition of human histamine H4 receptor at 10 uM
[14] = target: Sodium-dependent dopamine transporter (Homo sapiens) (UniProt Q01959); assay: Inhibition of DAT at 10 uM
[15] = target: Voltage-gated inwardly rectifying potassium channel KCNH2 (Homo sapiens, UniProt Q12809); assay: Inhibition of human Erg by patch clamp assay
[16] = Half life in rat at 1 mg/kg, iv; format: ADME, organism-based; parameters: dose 1 mg/kg, route intravenous; conditions: in vivo
Outline: (§2)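 Rat PK: iv dose with vehicle 3% DMSO, 30% solutol, 67% phosphate buffered saline. Oral 5 mg/kg dose with vehicle 50% Tween 80, 40% propylene carbonate, 10% propylene glycol.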

[17] = Volume of distribution in rat at 1 mg/kg, iv; format: ADME, organism-based; parameters: dose 1 mg/kg, route intravenous; conditions: in vivo; outline: as §2
[18] = Clearance in rat at 1 mg/kg, iv; format: ADME, organism-based; parameters: dose 1 mg/kg, route intravenous; conditions: in vivo; outline: as §2
[19] = Cmax in rat at 5 mg/kg, po; format: ADME, organism-based; parameters: dose 5 mg/kg, route oral; conditions: in vivo
[20] = Oral bioavailability in rat at 5 mg/kg; format: ADME, organism-based; conditions: in vivo; outline: as §2
[21] = Drug uptake in rat brain at 5 mg/kg, po measured after 6 hrs; format: ADME, organism-based; parameters: dose 5 mg/kg, route oral; conditions: read-out: Drug uptake
Outline: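 Rats given 5 mg/kg po in 50% Tween 80, 40% propylene carbonate, 10% propylene glycol. Brain concentration determined 6 h after dosing.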

[22] = Ratio drug uptake in brain to plasma of rat at 10 mg/kg, ip measured after 6 hrs; format: ADME, organism-based; parameters: dose 10 mg/kg, route intraperitoneal; conditions: read-out: BPR

Histamine H3 receptor (Rattus norvegicus, UniProt Q9QYN8), sequence (Q9QYN8 whole entry): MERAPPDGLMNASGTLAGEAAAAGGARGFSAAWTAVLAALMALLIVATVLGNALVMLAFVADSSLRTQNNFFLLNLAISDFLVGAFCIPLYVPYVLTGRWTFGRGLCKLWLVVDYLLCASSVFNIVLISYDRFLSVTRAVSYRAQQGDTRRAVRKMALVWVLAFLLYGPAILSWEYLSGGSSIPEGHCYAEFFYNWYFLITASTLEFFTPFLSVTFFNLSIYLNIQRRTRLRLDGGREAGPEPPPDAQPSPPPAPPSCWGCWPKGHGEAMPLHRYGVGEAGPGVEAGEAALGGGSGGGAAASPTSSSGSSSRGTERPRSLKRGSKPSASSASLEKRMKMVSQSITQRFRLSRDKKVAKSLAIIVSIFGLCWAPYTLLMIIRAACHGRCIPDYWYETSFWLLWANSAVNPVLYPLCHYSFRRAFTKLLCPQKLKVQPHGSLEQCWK
T1 sequence (Q9Y5N1 whole entry): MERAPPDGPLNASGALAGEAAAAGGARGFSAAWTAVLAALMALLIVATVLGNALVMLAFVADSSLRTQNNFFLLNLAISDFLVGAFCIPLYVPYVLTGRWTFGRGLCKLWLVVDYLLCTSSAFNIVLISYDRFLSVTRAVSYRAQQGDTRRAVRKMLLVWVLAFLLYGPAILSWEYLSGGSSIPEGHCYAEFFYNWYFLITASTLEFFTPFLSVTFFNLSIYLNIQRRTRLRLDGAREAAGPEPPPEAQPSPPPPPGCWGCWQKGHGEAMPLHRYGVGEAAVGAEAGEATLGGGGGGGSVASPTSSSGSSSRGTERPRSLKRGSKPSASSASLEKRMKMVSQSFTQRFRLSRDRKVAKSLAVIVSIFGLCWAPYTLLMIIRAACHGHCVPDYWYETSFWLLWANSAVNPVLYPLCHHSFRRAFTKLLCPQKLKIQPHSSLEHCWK
Voltage-gated inwardly rectifying potassium channel KCNH2, sequence (Q12809 whole entry): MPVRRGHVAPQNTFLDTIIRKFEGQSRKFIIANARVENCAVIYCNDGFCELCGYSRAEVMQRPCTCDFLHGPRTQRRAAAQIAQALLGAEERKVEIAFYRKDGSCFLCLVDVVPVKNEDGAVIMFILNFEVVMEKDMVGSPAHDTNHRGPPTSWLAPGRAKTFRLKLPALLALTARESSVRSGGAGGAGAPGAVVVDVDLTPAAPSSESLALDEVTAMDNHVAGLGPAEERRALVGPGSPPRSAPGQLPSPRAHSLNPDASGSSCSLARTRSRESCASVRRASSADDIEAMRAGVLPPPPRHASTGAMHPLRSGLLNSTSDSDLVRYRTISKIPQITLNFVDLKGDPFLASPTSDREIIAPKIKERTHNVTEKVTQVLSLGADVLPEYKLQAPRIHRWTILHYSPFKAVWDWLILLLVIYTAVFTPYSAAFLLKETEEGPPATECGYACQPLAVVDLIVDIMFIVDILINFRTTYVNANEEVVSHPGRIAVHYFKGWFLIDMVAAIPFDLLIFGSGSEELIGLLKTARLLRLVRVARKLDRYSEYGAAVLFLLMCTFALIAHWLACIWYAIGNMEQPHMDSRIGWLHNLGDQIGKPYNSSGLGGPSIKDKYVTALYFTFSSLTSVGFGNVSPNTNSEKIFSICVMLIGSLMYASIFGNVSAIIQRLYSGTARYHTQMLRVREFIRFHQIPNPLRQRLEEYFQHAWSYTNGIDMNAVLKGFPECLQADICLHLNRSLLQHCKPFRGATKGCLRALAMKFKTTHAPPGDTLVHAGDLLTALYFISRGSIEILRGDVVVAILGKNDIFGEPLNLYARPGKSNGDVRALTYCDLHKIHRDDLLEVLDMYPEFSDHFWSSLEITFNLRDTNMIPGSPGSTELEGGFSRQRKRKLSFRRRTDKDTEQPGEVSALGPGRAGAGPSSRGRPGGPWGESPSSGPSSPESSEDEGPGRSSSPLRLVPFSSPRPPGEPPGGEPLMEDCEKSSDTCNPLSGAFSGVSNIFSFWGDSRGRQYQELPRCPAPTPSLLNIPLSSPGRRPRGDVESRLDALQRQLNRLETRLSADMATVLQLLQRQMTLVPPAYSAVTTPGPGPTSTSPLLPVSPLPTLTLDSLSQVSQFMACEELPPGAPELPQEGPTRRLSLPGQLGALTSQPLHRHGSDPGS
Cytochrome P450 2C9, sequence (P11712 whole entry): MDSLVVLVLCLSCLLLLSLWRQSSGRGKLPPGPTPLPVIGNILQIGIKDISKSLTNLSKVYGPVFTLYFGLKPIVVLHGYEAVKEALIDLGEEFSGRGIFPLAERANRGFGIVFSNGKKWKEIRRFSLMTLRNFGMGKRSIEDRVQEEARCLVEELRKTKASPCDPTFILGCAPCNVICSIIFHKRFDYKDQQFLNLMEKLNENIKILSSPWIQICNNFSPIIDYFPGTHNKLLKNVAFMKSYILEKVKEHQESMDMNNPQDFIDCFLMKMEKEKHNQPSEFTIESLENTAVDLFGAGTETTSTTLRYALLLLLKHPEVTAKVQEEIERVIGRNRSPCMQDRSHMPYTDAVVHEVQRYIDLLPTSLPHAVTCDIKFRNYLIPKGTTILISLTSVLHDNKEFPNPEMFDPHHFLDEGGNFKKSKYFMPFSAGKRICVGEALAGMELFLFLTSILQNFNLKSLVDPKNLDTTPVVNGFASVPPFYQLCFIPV
Histamine H1 receptor (Homo sapiens), sequence (P35367 whole entry): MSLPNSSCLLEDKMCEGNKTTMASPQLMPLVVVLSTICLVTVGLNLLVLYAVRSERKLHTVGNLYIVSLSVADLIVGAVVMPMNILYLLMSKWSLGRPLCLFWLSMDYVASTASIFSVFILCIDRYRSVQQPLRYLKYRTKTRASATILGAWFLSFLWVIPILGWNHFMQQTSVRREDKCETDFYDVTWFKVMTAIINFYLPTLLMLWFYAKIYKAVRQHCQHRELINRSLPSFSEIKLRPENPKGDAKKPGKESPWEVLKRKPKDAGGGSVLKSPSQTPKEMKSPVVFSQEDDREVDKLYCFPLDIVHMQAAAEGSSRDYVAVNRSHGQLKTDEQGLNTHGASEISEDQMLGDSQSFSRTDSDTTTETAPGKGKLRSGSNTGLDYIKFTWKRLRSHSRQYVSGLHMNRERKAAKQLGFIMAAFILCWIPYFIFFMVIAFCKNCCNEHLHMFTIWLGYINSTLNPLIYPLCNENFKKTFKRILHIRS
Histamine H4 receptor (Homo sapiens), sequence (Q9H3N8 whole entry): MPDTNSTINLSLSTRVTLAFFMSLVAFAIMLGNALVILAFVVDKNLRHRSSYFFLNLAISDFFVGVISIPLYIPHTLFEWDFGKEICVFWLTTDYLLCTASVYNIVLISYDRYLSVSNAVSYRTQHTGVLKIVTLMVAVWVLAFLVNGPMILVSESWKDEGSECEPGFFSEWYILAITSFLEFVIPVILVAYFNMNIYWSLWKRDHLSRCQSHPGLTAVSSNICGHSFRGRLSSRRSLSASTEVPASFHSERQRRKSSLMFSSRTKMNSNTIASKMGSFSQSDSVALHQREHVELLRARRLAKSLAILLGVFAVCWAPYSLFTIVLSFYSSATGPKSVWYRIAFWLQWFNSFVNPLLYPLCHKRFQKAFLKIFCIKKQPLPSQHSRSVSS
Cytochrome P450 2C19, sequence (P33261 whole entry): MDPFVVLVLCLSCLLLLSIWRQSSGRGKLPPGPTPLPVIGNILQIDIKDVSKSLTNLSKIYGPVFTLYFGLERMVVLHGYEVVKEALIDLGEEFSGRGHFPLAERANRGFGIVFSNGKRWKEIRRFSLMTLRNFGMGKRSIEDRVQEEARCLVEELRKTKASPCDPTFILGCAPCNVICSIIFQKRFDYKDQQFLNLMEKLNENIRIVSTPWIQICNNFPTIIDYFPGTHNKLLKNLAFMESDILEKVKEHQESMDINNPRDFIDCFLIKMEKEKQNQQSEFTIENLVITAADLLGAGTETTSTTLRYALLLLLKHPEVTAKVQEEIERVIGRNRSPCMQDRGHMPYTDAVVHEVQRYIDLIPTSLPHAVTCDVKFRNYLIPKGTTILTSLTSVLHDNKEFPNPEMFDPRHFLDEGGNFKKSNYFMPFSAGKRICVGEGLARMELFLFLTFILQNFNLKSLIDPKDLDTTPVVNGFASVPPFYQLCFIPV
Cytochrome P450 2D6, sequence (P10635 whole entry): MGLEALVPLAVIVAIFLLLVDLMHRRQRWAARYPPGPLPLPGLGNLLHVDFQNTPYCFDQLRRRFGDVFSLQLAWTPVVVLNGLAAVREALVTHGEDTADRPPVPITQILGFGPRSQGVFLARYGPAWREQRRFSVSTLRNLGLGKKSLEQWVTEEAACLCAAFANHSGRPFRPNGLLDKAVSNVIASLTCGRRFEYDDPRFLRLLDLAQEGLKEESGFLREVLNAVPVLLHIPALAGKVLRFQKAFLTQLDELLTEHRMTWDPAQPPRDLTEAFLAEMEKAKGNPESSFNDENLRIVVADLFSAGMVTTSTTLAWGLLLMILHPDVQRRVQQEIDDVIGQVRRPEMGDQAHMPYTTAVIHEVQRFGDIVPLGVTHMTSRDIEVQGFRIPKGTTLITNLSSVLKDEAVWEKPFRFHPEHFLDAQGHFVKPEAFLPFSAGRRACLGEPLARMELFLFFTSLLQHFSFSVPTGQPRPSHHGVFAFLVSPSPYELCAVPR
Cytochrome P450 3A4, sequence (P08684 whole entry): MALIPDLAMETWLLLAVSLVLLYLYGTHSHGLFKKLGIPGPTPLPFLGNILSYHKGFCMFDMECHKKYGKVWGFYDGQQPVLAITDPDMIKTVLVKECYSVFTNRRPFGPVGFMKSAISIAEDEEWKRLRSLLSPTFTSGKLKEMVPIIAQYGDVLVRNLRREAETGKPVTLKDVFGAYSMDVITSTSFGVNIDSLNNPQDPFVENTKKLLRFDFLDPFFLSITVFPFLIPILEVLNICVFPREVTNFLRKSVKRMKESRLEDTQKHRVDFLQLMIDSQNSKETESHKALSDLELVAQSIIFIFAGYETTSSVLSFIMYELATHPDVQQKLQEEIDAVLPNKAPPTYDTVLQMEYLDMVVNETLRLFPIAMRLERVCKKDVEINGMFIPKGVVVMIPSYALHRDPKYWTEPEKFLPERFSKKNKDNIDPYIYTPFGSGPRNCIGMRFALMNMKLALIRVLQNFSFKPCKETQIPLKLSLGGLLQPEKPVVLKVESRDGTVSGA

## CC1(C)CC(c2ccc(OC3CCN(C4CCC4)CC3)nc2)=NNC1=O
Histamine H3 receptor [1]
  pKi: 7.92
Histamine H3 receptor [2]
  pKi: 7.55

## O=c1ccc(-c2ccc(OC3CCN(C4CCCC4)CC3)cc2)n[nH]1
Histamine H3 receptor [1]
  pKi: 8.29
Histamine H3 receptor [2]
  pKi: 8.15

## Cn1nc(-c2ccc(OC3CCN(C4CCCC4)CC3)nc2)ccc1=O
Histamine H3 receptor [1]
  pKi: 8.23
Histamine H3 receptor [2]
  pKi: 7.92

## O=c1ccc(-c2ccc(OC3CCN(C4CCC4)CC3)cc2)n[nH]1
Histamine H3 receptor [1]
  pKi: 8.72
Histamine H3 receptor [2]
  pKi: 8.66
Histamine H3 receptor [3]
  pEC50: 8.96
[4]
  Papp: 165 nm/s
[5]
  solubility: > 1 mg/mL
[6]
  solubility: > 1 mg/mL
[7]
  half-life: > 40 min
[8]
  half-life: > 40 min
[9]
  half-life: > 40 min
[10]
  half-life: > 40 min
Cytochrome P450 1A2
  pIC50: < 4.52
Cytochrome P450 2C9
  pIC50: < 4.52
Cytochrome P450 2C19
  pIC50: < 4.52
Cytochrome P450 2D6
  pIC50: < 4.52
Cytochrome P450 3A4
  pIC50: < 4.52
[11]
  inhibition: < 10%
[12]
  inhibition: < 10%
[13]
  inhibition: < 10%
[14]
  inhibition: 63%
[15]
  pIC50: 5.10
[16]
  half-life: 138 min
[17]
  Vd: 2.5 L/kg
[18]
  clearance: 0.78 L/h/kg
[19]
  Cmax: 0.441 µg/mL
[20]
  bioavailability: 35%
[21]
  concentration at 6 h: 1.4 µM
[22]
  Kp at 6 h: 1.9

## Cn1nc(-c2ccc(OC3CCN(C4CCC4)CC3)nc2)ccc1=O
Histamine H3 receptor [1]
  pKi: 8.74
Histamine H3 receptor [2]
  pKi: 8.07

## O=c1ccc(-c2ccc(OC3CCN(C4CCC4)CC3)nc2)n[nH]1
Histamine H3 receptor [1]
  pKi: 8.20
Histamine H3 receptor [2]
  pKi: 7.72
[15]
  pIC50: 5.05
[20]
  bioavailability: 21%

## CC(C)N1CCC(Oc2ccc(-c3ccc(=O)n(C)n3)cc2)CC1
Histamine H3 receptor [1]
  pKi: 8.04
Histamine H3 receptor [2]
  pKi: 7.34

## Cn1nc(-c2ccc(OC3CCNCC3)cc2)ccc1=O
Histamine H3 receptor [1]
  pKi: 6.16
Histamine H3 receptor [2]
  pKi: < 6.00

## O=c1ccc(-c2ccc(OC3CCN(C4CCC4)CC3)cc2)nn1-c1ccccn1
Histamine H3 receptor [1]
  pKi: 8.01
Histamine H3 receptor [2]
  pKi: 7.82

## O=C1CCC(c2ccc(OC3CCN(C4CCC4)CC3)cc2)=NN1
Histamine H3 receptor [1]
  pKi: 8.43
Histamine H3 receptor [2]
  pKi: 8.17
